For one assay, the system named is mice. Conditions: cited from earlier work.
The next assay deals with LH and FSH. Conditions: Japanese quail; cited from earlier work.
The next assay relates to GnRH neurons. Conditions: cited from earlier work.
Another assay deals with kisspeptin. The assay is described as follows: SPR binding of RFRP-3 to immobilized kisspeptin. Details: species or system rat. Conditions: Biacore T200. The method, boiled down: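 Kisspeptin at 20 µg/ml in sodium acetate pH 5.5 was coupled to a CM5 chip (5,720 RU). Running buffer was PBS-P: 10 mM phosphate, 2.7 mM KCl, 137 mM NaCl, 0.05% P20, pH […]. Test peptide at 3.125–50 µM went over the detection and reference channels at 4 °C: 60 s injection, 15 µl/min, 15 min dissociation. Regeneration used 10 mM glycine-HCl pH 2.0 for 30 s; kinetic parameters were fitted.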

In the case of “SIKPSAYLPLRFa [GnIH, gonadotropin-inhibitory hormone]”, in the assay with mice, the “expression levels of glucose transporter 4” value is “increased the expression levels of glucose transporter 4”, the food intake result is reported as “increased food intake”, the “glucose uptake / glucose transporter 8 expression” value was “reduced glucose uptake by downregulating the expression levels of glucose transporter 8” and the “synthesis of triglycerides in adipose tissue” value is recorded as “increased the synthesis of triglycerides in adipose tissue”. The testosterone synthesis entry with mice was “reduced testosterone synthesis”. In addition, the “secretion of LH and FSH” value in the assay with LH and FSH is “inhibit the secretion of LH and FSH in the brain of Japanese quail”.
In the case of RFamide-related peptide-3 [RFRP-3], the “secretion of GnRH and expression and secretion of gonadotropin” value in the assay with GnRH neurons is “inhibit the secretion of GnRH via its receptor on GnRH neurons, thus acting on the pituitary system to inhibit the expression and secretion of gonadotropin, LH and FSH”. Moreover, the “direct binding to kisspeptin (in words)” value in the assay with kisspeptin was “could bind directly to kisspeptin”.
